The results in this text go back to PubChem BioAssay.

The source made the active and inactive calls.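 The calls were made as follows, unless noted: active = viability at or below 10% of carrier control in both of two separate runs; inconclusive = viability at or below 10% in only one of the two runs; inactive = the rest.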

Assay [1] can be described thus: Her2 expression decrease, cell viability multiplex – SKBR3 breast tumor cells, AlphaScreen, ATP viability, primary screen (AID 461;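 active = Her2 level under about 52% in both replicate screens, with viability over 70% of control, limit read from the data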;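 as to Her2 level: lower value means less Her2 protein in the cells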;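 as to viability: percent of carrier control wells set as 100% viability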). The note with it: SKBR3 Her2 protein level, 18-24 h, measured here: SKBR3 viability, ATP luminescence, at 10 µM. Background: Alpha assays give light when donor and acceptor beads are brought close together.
Assay [2] has as its target Receptor tyrosine-protein kinase erbB-2 (Homo sapiens) (UniProt P04626). The assay is described as above. The note with it: 18-24 h, at 10 µM, stronger effect = lower value.
The nature of assay [3]: reduced viability of SK-BR-3 breast cancer cells – cell-based, 24 h, human, pilot screen (AID 572).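 Also: compound exposure lasted between 18 and 24 h rather than exactly 24 h; 100% = carrier-treated control wells.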 The note with it: SK-BR-3 viability, CellTiter-Glo luminescence, at 10 µM, stronger effect = lower value.
Assay [4] in a line: HUVEC growth inhibition – cell-based, human, primary screen (AID 575;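 active = viability at or below 30% in both replicate assays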;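 also: 100% = median of untreated cell wells with 0.1% DMSO on each plate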). The note with it: HUVEC proliferation, CellTiter-Glo luminescence, 72 h; at 10 µM; stronger effect = lower value. A digest of the protocol:
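Timing: 72 h treatment at 37 °C; material: HUVEC primary cells; technique: CellTiter-Glo luminescence measuring cellular ATP; controls: vehicle and MePR control wells; measure: percent of median DMSO-control luminescence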

Assay [5] in a line: H69AR cell proliferation blockers – human, duplicate replicates, primary screen (AID 580;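 active = viability at or under a set limit in both replicates, limit being median viability minus 3 SD, cut at about 48% in these data, passing the limit was not always enough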;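 also: 100% = mean luminescence of untreated wells and 0% = no signal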). The note with it: H69AR lung tumor cells viability, ATP luminescence, 72 h; at 10 µM; stronger effect = lower value.
A short description of assay [6]: MRP1 drug-resistance reversers in H69AR cells – cell-based, doxorubicin co-treatment, pilot screen (AID 601;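 active = viability loss from added drug above about 55%, and viability with drug at most 40%, in both replicates, limit read from the data, passing the limit was not always enough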). The note with it: CellTiter-Glo, 72 h, at 10 µM; for differential viability (reversal): stronger effect = higher value. (In general: ATP-based viability assays read luminescence as a measure of living cells.)
Assay [7] is described as follows: yeast transport mutant growth inhibition pilot in 384-well plates, post-Golgi transport modulator project (AID 636; in the data active = inhibition above about 31%). The note with it: absorbance 615 nm, about 18 h, stronger effect = higher value.
Assay [8] is described as follows: growth suppression of yeast trafficking mutant, preliminary HTS, modulators of trafficking downstream of Golgi apparatus project, 1536-format plate, OD 615 nm (AID 637; in the data active = inhibition above about 30%). The note with it: yeast transport mutant growth, absorbance 615 nm, 18 h; stronger effect = higher value.
The mark [9] stands for this setting: H69AR cells + 2 uM doxorubicin, measured here: viability with 2 uM doxorubicin, stronger effect = lower value.
The mark [10] stands for this setting: H69AR cells, compound alone cytotoxicity.

Sequence of Receptor tyrosine-protein kinase erbB-2 (Homo sapiens) (P04626 whole entry, looked up): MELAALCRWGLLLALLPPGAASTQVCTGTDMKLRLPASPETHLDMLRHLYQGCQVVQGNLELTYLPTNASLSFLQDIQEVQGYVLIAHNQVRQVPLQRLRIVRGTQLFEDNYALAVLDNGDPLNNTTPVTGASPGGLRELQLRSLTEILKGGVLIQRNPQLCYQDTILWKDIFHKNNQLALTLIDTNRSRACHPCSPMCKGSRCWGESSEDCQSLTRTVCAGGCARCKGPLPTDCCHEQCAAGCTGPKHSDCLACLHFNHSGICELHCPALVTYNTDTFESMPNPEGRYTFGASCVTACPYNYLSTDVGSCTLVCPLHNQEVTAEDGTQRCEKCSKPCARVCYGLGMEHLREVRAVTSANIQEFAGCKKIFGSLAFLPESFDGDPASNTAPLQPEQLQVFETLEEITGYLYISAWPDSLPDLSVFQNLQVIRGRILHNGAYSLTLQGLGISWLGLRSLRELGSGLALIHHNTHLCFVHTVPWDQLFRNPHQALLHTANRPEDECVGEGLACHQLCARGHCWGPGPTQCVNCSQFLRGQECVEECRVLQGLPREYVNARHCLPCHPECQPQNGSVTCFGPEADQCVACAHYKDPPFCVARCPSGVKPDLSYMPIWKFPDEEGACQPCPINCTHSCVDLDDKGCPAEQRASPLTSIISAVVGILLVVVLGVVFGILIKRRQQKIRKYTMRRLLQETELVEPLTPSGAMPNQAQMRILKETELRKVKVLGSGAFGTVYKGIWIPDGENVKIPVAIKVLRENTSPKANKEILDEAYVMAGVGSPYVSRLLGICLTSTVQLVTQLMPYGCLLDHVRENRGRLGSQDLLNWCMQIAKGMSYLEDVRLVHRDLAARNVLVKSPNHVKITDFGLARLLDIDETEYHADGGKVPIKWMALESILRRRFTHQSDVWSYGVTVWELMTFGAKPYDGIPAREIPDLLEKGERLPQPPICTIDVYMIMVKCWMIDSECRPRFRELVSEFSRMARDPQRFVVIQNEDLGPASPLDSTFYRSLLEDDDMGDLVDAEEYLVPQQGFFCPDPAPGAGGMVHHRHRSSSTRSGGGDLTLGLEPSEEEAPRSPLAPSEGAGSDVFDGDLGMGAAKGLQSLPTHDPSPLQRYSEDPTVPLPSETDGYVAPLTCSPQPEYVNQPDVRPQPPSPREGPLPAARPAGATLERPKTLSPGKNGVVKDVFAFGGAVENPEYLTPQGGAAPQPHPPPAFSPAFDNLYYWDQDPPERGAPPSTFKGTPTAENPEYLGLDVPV

Usually viability stands for a read-out of living cells in per cent, often relative to untreated cells. Broadly, the inhibition is the relative decrease from the control value, in per cent. For the molecule `CCc1cccc2c(=O)c(C(=O)NCCN3CCOCC3)c[nH]c12`, the viability is 104% in assay [1]; 104% (inactive) in assay [3]; 102% (inactive) in assay [4]; 108% (inactive) in assay [5]; 90% in assay [6] (setting [9]); 108% in assay [6] (setting [10]). For the same molecule, the Her2 level in assay [2] was 113% (inactive). In assay [6] (H69AR cells + 2 uM doxorubicin), the differential viability (reversal) was 18.2% (inactive). In addition, the inhibition is -5.47% (inactive) in assay [7] and 1.29% (inactive) in assay [8].
For the molecule `Cc1ccc(S(=O)(=O)N(CCO)c2cc3c(s2)CCCC3)cc1`, the viability in assay [1] was 114%; in assay [3] it was 114% (inactive); in assay [4] it was 68.6% (inactive); in assay [5], 81.9% (inactive); in assay [6] (setting [9]) it was 85.6%; in assay [6] (setting [10]) it was 81.9%. In assay [2], the Her2 level is 94.5% (inactive). Moreover, in assay [6] (H69AR cells + 2 uM doxorubicin), the differential viability (reversal) was -3.64% (inactive). Also, the figures for the inhibition in assay [7] and in assay [8] were -5.32% (inactive) and -7.5% (inactive), respectively.
On to `CCC(NS(=O)(=O)c1ccc(C)cc1)C(=O)N1CCC2(O)CCCCC2C1` (stereo not given), for which the viability in assay [1] was 94%; in assay [3] it was 94% (inactive); in assay [4], 90.7% (inactive); in assay [5], 94.5% (inactive); in assay [6] (setting [9]), 88.6%; in assay [6] (setting [10]), 94.5%. In assay [2], the Her2 level is 105% (inactive). Besides, the differential viability (reversal) in assay [6] (H69AR cells + 2 uM doxorubicin) was 5.91% (inactive). Besides, the inhibition in assay [7] is -3.2% (inactive); in assay [8], -1.8% (inactive).
On to `Cc1cc2ncn(N)c2cc1C`, for which the viability in assay [1] was 99.5%; in assay [3], 99.5% (inactive); in assay [4], 101% (inactive); in assay [5], 98.8% (inactive); in assay [6] (setting [9]), 98.3%; in assay [6] (setting [10]), 98.8%. Further, in assay [2], the Her2 level is 84% (inactive). In addition, the differential viability (reversal) in assay [6] (H69AR cells + 2 uM doxorubicin) is 0.485% (inactive). In addition, the inhibition in assay [7] was -7.7% (inactive); in assay [8], 1.83% (inactive).
As to `COc1ccccc1Nc1ccc(C(=O)NC2CCCCC2)cn1`, the viability was 100% in assay [1]; 100% (inactive) in assay [3]; 106% (inactive) in assay [4]; 93.2% (inactive) in assay [5]; 81.2% in assay [6] (setting [9]); 93.2% in assay [6] (setting [10]). Moreover, the Her2 level in assay [2] is 96% (inactive). In addition, the differential viability (reversal) in assay [6] (H69AR cells + 2 uM doxorubicin) was 12% (inactive). Moreover, the inhibition in assay [7] is -3.92% (inactive); in assay [8] it was -3.11% (inactive).
`CCCCn1c(SCC(=O)Nc2cc(C)on2)nnc1-c1cccnc1`: the viability in assay [1] was 96.5%; in assay [3] it was 96.5% (inactive); in assay [4], 87.8% (inactive); in assay [5] it was 104% (inactive); in assay [6] (setting [9]), 106%; in assay [6] (setting [10]), 104%. Also, the Her2 level in assay [2] is 111% (inactive). For the same molecule, the differential viability (reversal) in assay [6] (H69AR cells + 2 uM doxorubicin) is -2.12% (inactive). Further, the figures for the inhibition in assay [7] and in assay [8] were -0.67% (inactive) and 11% (inactive), respectively.
`FC(F)(F)c1cc(-c2ccco2)nc(N2CCOCC2)n1`: the viability is 86% in assay [1]; 86% (inactive) in assay [3]; 69.1% (inactive) in assay [4]; 92.4% (inactive) in assay [5]; 73.8% in assay [6] (setting [9]); 92.4% in assay [6] (setting [10]). In assay [2], the Her2 level was 80.5% (inactive). Further, the differential viability (reversal) in assay [6] (H69AR cells + 2 uM doxorubicin) is 18.6% (inactive). The inhibition in assay [7] is -6.93% (inactive); in assay [8], 7.21% (inactive).
Turning to `Cn1c(CCNC(=O)c2ccco2)nc2cc(NC(=O)C3CCCCC3)ccc21`, the viability was 101% in assay [1]; 101% (inactive) in assay [3]; 78.3% (inactive) in assay [4]; 84.5% (inactive) in assay [5]; 82.5% in assay [6] (setting [9]); 84.5% in assay [6] (setting [10]). In assay [2], the Her2 level is 114% (inactive). For the same molecule, the differential viability (reversal) in assay [6] (H69AR cells + 2 uM doxorubicin) was 2.02% (inactive). For the same molecule, the results for the inhibition in assay [7] and in assay [8] were -8.49% (inactive) and -1.59% (inactive), respectively.
As to `CS(=O)(=O)Nc1ccc(S(=O)(=O)Nc2nccs2)cc1`, the viability in assay [1] is 97%; in assay [3], 97% (inactive); in assay [4] it was 116% (inactive); in assay [5], 95.9% (inactive); in assay [6] (setting [9]), 92.2%; in assay [6] (setting [10]), 95.9%. Further, in assay [2], the Her2 level is 90% (inactive). Also, in assay [6] (H69AR cells + 2 uM doxorubicin), the differential viability (reversal) was 3.66% (inactive). The inhibition was -2.93% (inactive) in assay [7] and 1.31% (inactive) in assay [8].
Regarding `O=C(c1ccco1)N1CCN(S(=O)(=O)c2ccc(C3CCCCC3)cc2)CC1`, the viability was 96% in assay [1]; 96% (inactive) in assay [3]; 99.9% (inactive) in assay [4]; 85.6% (inactive) in assay [5]; 85.1% in assay [6] (setting [9]); 85.6% in assay [6] (setting [10]). The Her2 level in assay [2] was 97.5% (inactive). Moreover, the differential viability (reversal) in assay [6] (H69AR cells + 2 uM doxorubicin) was 0.505% (inactive). Moreover, the inhibition in assay [7] is -4.53% (inactive); in assay [8], 2.42% (inactive).
Consider `CCN(CC)C(=O)CN(c1cc(Cl)ccc1OC)S(C)(=O)=O`, for which the viability is 95.5% in assay [1]; 95.5% (inactive) in assay [3]; 95.2% (inactive) in assay [4]; 102% (inactive) in assay [5]; 93.3% in assay [6] (setting [9]); 102% in assay [6] (setting [10]). For the same molecule, the Her2 level in assay [2] is 89.5% (inactive). In addition, the differential viability (reversal) in assay [6] (H69AR cells + 2 uM doxorubicin) is 9.04% (inactive). Further, the inhibition in assay [7] is -1.18% (inactive); in assay [8] it was -3.71% (inactive).
Turning to `Cn1c(=O)c2c(-c3ccccc3)n(CCCN3CCOCC3)cc2n(C)c1=O`, the viability is 77.5% in assay [1]; 77.5% (inactive) in assay [3]; 69.7% (inactive) in assay [4]; 82.2% (inactive) in assay [5]; 71.9% in assay [6] (setting [9]); 82.2% in assay [6] (setting [10]). In assay [2], the Her2 level was 98.5% (inactive). The differential viability (reversal) in assay [6] (H69AR cells + 2 uM doxorubicin) was 10.4% (inactive). For the same molecule, the inhibition in assay [7] is 2.21% (inactive); in assay [8] it was -4.29% (inactive).
As for `COc1ccccc1C(=O)n1nc(-c2ccc(Cl)cc2)nc1N`, the viability in assay [1] was 90%; in assay [3], 90% (inactive); in assay [4], 78.7% (inactive); in assay [5], 71.2% (inactive); in assay [6] (setting [9]), 84.9%; in assay [6] (setting [10]) it was 71.2%. In assay [2], the Her2 level is 74.5% (inactive). The differential viability (reversal) in assay [6] (H69AR cells + 2 uM doxorubicin) was -13.7% (inactive). The inhibition was -5.06% (inactive) in assay [7] and -8.5% (inactive) in assay [8].
With `O=C(CCn1c(=O)sc2ccccc21)NC1=NCCS1`, the viability is 84% in assay [1]; 84% (inactive) in assay [3]; 94.6% (inactive) in assay [4]; 91.6% (inactive) in assay [5]; 86.9% in assay [6] (setting [9]); 91.6% in assay [6] (setting [10]). Besides, the Her2 level in assay [2] was 96% (inactive). Also, the differential viability (reversal) in assay [6] (H69AR cells + 2 uM doxorubicin) is 4.68% (inactive). Besides, the inhibition is -1.87% (inactive) in assay [7] and -6.72% (inactive) in assay [8].
